Reference: ChEMBL document CHEMBL4406859, “Antitumor and antiviral activities of 4-substituted 1,2,3-triazolyl-2,3-dibenzyl-L-ascorbic acid derivatives” (Eur J Med Chem, 2019)
pEC50, pIC50: −log10 of the molar value. The source made the active and inactive calls. The rule behind the calls is not given here.

How the values were obtained:
MCF7 [1] = experiment: Induction of apoptosis in human MCF7 cells assessed as late apoptotic cells at 2 times of cytotoxic IC50 incubated for 24 hrs by annexin V staining based inverted phase contrast fluorescence microscopy (reference value: […]); assay type: functional
MCF7 [2] = experiment: Induction of apoptosis in human MCF7 cells assessed as late apoptotic cells at 2 times of cytotoxic IC50 incubated for 48 hrs by annexin V staining based inverted phase contrast fluorescence microscopy (reference value: 10.60 %); assay type: functional
Human alphaherpesvirus 3 [3] = experiment: Antiviral activity against thymidine kinase deficient Varicella zoster virus infected in human HELF cells assessed as reduction in virus-induced cytopathogenicity incubated for 7 days by Giemsa staining based microscopic analysis; assay type: functional, organism-based; conditions: Human alphaherpesvirus 3, HELF, 168 h
MCF7 [4] = experiment: Induction of apoptosis in human MCF7 cells assessed as necrotic cells at 2 times of cytotoxic IC50 incubated for 24 hrs by annexin V staining based inverted phase contrast fluorescence microscopy (reference value: 0 %); assay type: functional
Influenza A virus [5] = experiment: Antiviral activity against Influenza A virus (A/Ned/378/05(H1N1)) infected in dog MDCK cells assessed as reduction in virus-induced cytopathogenicity incubated for 7 days by microscopic analysis; assay type: functional, organism-based
MCF7 [6] = experiment: Induction of apoptosis in human MCF7 cells assessed as early apoptotic cells at 2 times of cytotoxic IC50 incubated for 48 hrs by annexin V staining based inverted phase contrast fluorescence microscopy (reference value: 0 %); assay type: functional
Reovirus sp. = experiment: Antiviral activity against Reovirus infected in vero cells assessed as reduction in virus-induced cytopathogenicity incubated for 7 days by microscopic analysis; assay type: functional, organism-based
HepG2 = experiment: Antiproliferative activity against human HepG2 cells assessed as reduction in cell viability incubated for 72 hrs by MTT assay; assay type: functional, cell-based; conditions: HepG2, 72 h
Outline: (§1)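 Cells (ATCC) grown in DMEM with 10 FBS, penicillin/streptomycin, 2 mM glutamine, 37 °C, 5 CO2. 5000 cells/well seeded; after 24 h, freshly prepared dilutions at five concentrations (0.01–100 μM) added for 72 h. MTT read-out; absorbance converted to percentage growth by NIH formulas. Two experiments in quadruplicate; IC50 by linear regression.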

Influenza A virus H3N2 [7] = experiment: Antiviral activity against Influenza A virus (A/HK/7/87(H3N2)) infected in dog MDCK cells assessed as reduction in virus-induced cytopathogenicity incubated for 7 days by MTS assay; assay type: functional, organism-based; conditions: A/Hong Kong/7/1987(H3N2); for pEC50: 168 h
CFPAC-1 = experiment: Antiproliferative activity against human CFPAC-1 cells assessed as reduction in cell viability incubated for 72 hrs by MTT assay; assay type: functional, cell-based; conditions: Homo sapiens, CFPAC-1, 72 h; read-out: IC50; outline: as §1
HCT-116 = experiment: Antiproliferative activity against human HCT116cells assessed as reduction in cell viability incubated for 72 hrs by MTT assay; assay type: functional, cell-based; conditions: HCT-116, 72 h; outline: as §1
Influenza A virus H3N2 [8] = experiment: Antiviral activity against Influenza A virus (A/HK/7/87(H3N2)) infected in dog MDCK cells assessed as reduction in virus-induced cytopathogenicity incubated for 7 days by microscopic analysis; assay type: functional, organism-based; conditions: A/Hong Kong/7/1987(H3N2); for pEC50: 168 h
Human coronavirus 229E = experiment: Antiviral activity against Human coronavirus 229E infected in human HELF cells assessed as reduction in virus-induced cytopathogenicity incubated for 7 days by microscopic analysis; assay type: functional, organism-based
MCF7 [9] = experiment: Downregulation of NOS2 in human MCF7 cells at cytotoxic IC50 incubated for 24 and 48 hrs by Western blot analysis; assay type: functional, cell-based
Human alphaherpesvirus 1 [10] = experiment: Antiviral activity against Herpes simplex virus 1 KOS infected in human HELF cells assessed as reduction in virus-induced cytopathogenicity incubated for 7 days by microscopic analysis; assay type: functional, organism-based; conditions: strain KOS
MCF7 [11] = experiment: Induction of apoptosis in human MCF7 cells assessed as early apoptotic cells at 2 times of cytotoxic IC50 incubated for 24 hrs by annexin V staining based inverted phase contrast fluorescence microscopy (reference value: 0 %); assay type: functional
Cytomegalovirus [12] = experiment: Antiviral activity against Cytomegalovirus Davis infected in human HELF cells assessed as reduction in virus-induced cytopathogenicity incubated for 7 days by Giemsa staining based microscopic analysis; assay type: functional, organism-based; conditions: Human betaherpesvirus 5, Davis, 168 h
Outline: (§2)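 Confluent HEL fibroblasts infected with CMV (Davis or AD-169) at 100 PFU/well for 2 h. Residual virus removed, then medium with graded compound concentrations added (duplicate). Incubated 7 days at 37 °C. Cytopathogenicity scored microscopically after ethanol fixation and Giemsa staining. EC50 read from plots of % cytopathogenicity versus concentration.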

MCF7 [13] = experiment: Upregulation of HIF1alpha in human MCF7 cells at cytotoxic IC50 incubated for 24 and 48 hrs by Western blot analysis; assay type: functional, cell-based
Coxsackievirus B4 = experiment: Antiviral activity against Human coxsackievirus B4 infected in vero cells assessed as reduction in virus-induced cytopathogenicity incubated for 7 days by microscopic analysis; assay type: functional, organism-based
Cytomegalovirus [14] = experiment: Antiviral activity against Cytomegalovirus AD169 infected in human HELF cells assessed as reduction in virus-induced cytopathogenicity incubated for 7 days by Giemsa staining based microscopic analysis; assay type: functional, organism-based; conditions: Human betaherpesvirus 5, AD169, HELF, 168 h; outline: as §2
Human alphaherpesvirus 1 [15] = experiment: Antiviral activity against Herpes simplex virus 1 TK-KOS-ACV infected in human HELF cells assessed as reduction in virus-induced cytopathogenicity incubated for 7 days by microscopic analysis; assay type: functional, organism-based
MCF7 [16] = experiment: Antiproliferative activity against human MCF7 cells assessed as reduction in cell viability incubated for 72 hrs by MTT assay; assay type: functional, cell-based; conditions: MCF7, 72 h; outline: as §1
HeLa = experiment: Antiproliferative activity against human HeLa cells assessed as reduction in cell viability incubated for 72 hrs by MTT assay; assay type: functional, cell-based; outline: as §1
MCF7 [17] = experiment: Induction of apoptosis in human MCF7 cells assessed as necrotic cells at 2 times of cytotoxic IC50 incubated for 24 hrs by annexin V staining based inverted phase contrast fluorescence microscopy (reference value: 0.84 %); assay type: functional
Sindbis virus = experiment: Antiviral activity against Sindbis virus infected in vero cells assessed as reduction in virus-induced cytopathogenicity incubated for 7 days by microscopic analysis; assay type: functional, organism-based
Human adenovirus 2 = experiment: Antiviral activity against Human adenovirus 2 infected in human HELF cells assessed as reduction in virus-induced cytopathogenicity incubated for 7 days by microscopic analysis; assay type: functional, organism-based
Influenza B virus [18] = experiment: Antiviral activity against Influenza B virus (B/Ned/537/05) infected in dog MDCK cells assessed as reduction in virus-induced cytopathogenicity incubated for 7 days by microscopic analysis; assay type: functional, organism-based; conditions: for pEC50: 168 h
[19] = Cytotoxicity against human HELF cells assessed as minimum cytotoxic concentration by observing alteration in cell morphology incubated for 3 days by microscopic analysis; assay type: cell-based; conditions: HELF cells
Outline: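 Read-out is the minimum cytotoxic concentration (MCC): the lowest compound concentration giving a microscopically detectable change in cell morphology. Measured on confluent human embryonic lung (HEL) fibroblast cultures exposed to a range of compound concentrations.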

Influenza A virus [20] = experiment: Antiviral activity against Influenza A virus (A/Ned/378/05(H1N1)) infected in dog MDCK cells assessed as reduction in virus-induced cytopathogenicity incubated for 7 days by MTS assay; assay type: functional, organism-based
HFF = experiment: Cytotoxicity against human HFF cells assessed as reduction in cell viability incubated for 72 hrs by MTT assay; assay type: cell-based; outline: as §1
A549 = experiment: Antiproliferative activity against human A549 cells assessed as reduction in cell viability incubated for 72 hrs by MTT assay; assay type: functional, cell-based; conditions: A549, 72 h; outline: as §1
SW-620 = experiment: Antiproliferative activity against human SW620 cells assessed as reduction in cell viability incubated for 72 hrs by MTT assay; assay type: functional, cell-based; conditions: SW-620, 72 h; outline: as §1
Influenza B virus [21] = experiment: Antiviral activity against Influenza B virus (B/Ned/537/05) infected in dog MDCK cells assessed as reduction in virus-induced cytopathogenicity incubated for 7 days by MTS assay; assay type: functional, organism-based; conditions: for pEC50: 168 h
Human alphaherpesvirus 3 [22] = experiment: Antiviral activity against thymidine kinase positive Varicella zoster virus infected in human HELF cells assessed as reduction in virus-induced cytopathogenicity incubated for 7 days by Giemsa staining based microscopic analysis; assay type: functional, organism-based; conditions: Human alphaherpesvirus 3, HELF, 168 h
Human alphaherpesvirus 2 = experiment: Antiviral activity against Herpes simplex virus 2 G infected in human HELF cells assessed as reduction in virus-induced cytopathogenicity incubated for 7 days by microscopic analysis; assay type: functional, organism-based
[23] = Cytotoxicity against dog MDCK cells assessed as minimum cytotoxic concentration by observing alteration in cell morphology incubated for 3 days by microscopic analysis; assay type: cell-based, Canis lupus familiaris
MDCK = experiment: (§3) Cytotoxicity against dog MDCK cells assessed as reduction in cell viability incubated for 3 days by coulter counter method; assay type: cell-based, Canis lupus familiaris; conditions: mdck, 72 h
[24] = as §3; assay type: cell-based, Canis lupus familiaris; conditions: MDCK cells
[25] = Influenza A virus, A/Ned/378/05(H1N1), MDCK, 168 h

Structure (SMILES): CCCCCCCCCCc1cn(C[C@H](O)[C@H]2OC(=O)C(OCc3ccccc3)=C2OCc2ccccc2)nn1
- Activity (MCF7 [1]): 1.68%
- Activity (MCF7 [2]): 35.3%
- pEC50 (Human alphaherpesvirus 3 [3]): 4.97
- Activity (MCF7 [4]): 11.36%
- Activity (Influenza A virus [5]): inactive
- Activity (MCF7 [6]): 13.4%
- Activity (Reovirus sp.): inactive
- pIC50 (HepG2): 4.91
- Activity (Influenza A virus H3N2 [7]): inactive
- pIC50 (CFPAC-1): 4.40
- pIC50 (HCT-116): 4.54
- Activity (Influenza A virus H3N2 [8]): inactive
- Activity (Human coronavirus 229E): inactive
- Activity (MCF7 [9]): Active
- Activity (Human alphaherpesvirus 1 [10]): inactive
- Activity (MCF7 [11]): 0%
- pEC50 (Cytomegalovirus [12]): < 5.40
- Activity (MCF7 [13]): Active
- Activity (Coxsackievirus B4): inactive
- pEC50 (Cytomegalovirus [14]): < 5.40
- Activity (Human alphaherpesvirus 1 [15]): inactive
- pIC50 (MCF7 [16]): 7.10
- pIC50 (HeLa): 4.64
- Activity (MCF7 [17]): 8.76%
- Activity (Sindbis virus): inactive
- Activity (Human adenovirus 2): inactive
- Activity (Influenza B virus [18]): inactive
- MCC at 72 h [19]: 20 µM
- Activity (Influenza A virus [20]): inactive
- pIC50 (HFF): < 4.00
- pIC50 (A549): 5.17
- pIC50 (SW-620): 4.35
- Activity (Influenza B virus [21]): inactive
- pEC50 (Human alphaherpesvirus 3 [22]): 5.11
- Activity (Human alphaherpesvirus 2): inactive

Structure (SMILES): CC(N)C12CC3CC(CC(C3)C1)C2 (stereo not given) [RIMANTADINE]
- pEC50 (Influenza A virus [5]; [25]): < 3.70
- pEC50 (Influenza A virus H3N2 [7]): 8.00
- pEC50 (Influenza A virus H3N2 [8]): 8.00
- pEC50 (Influenza B virus [18]): < 3.70
- MCC at 72 h [23]: > 200 µM
- pEC50 (Influenza A virus [20]; [25]): < 3.70
- pEC50 (Influenza B virus [21]): < 3.70
- CC50 (MDCK): > 200 µM

Structure (SMILES): NC(=O)c1ncn([C@@H]2O[C@H](CO)[C@@H](O)[C@H]2O)n1 [RIBAVIRIN]
- pEC50 (Influenza A virus [5]): 5.05
- pEC50 (Influenza A virus H3N2 [7]): 5.85
- pEC50 (Influenza A virus H3N2 [8]): 5.64
- pEC50 (Influenza B virus [18]): 5.25
- MCC at 72 h [19]: > 250 µM
- MCC at 72 h [23]: > 100 µM
- pEC50 (Influenza A virus [20]; [25]): 4.74
- pEC50 (Influenza B virus [21]): 5.34
- CC50 at 72 h [24]: > 100 µM

Structure (SMILES): NC12CC3CC(CC(C3)C1)C2 [AMANTADINE]
- pEC50 (Influenza A virus [5]; [25]): 4.70
- pEC50 (Influenza A virus H3N2 [7]): 7.52
- pEC50 (Influenza A virus H3N2 [8]): 6.70
- pEC50 (Influenza B virus [18]): < 4.00
- MCC at 72 h [23]: > 100 µM
- pEC50 (Influenza A virus [20]): 4.65
- pEC50 (Influenza B virus [21]): < 4.00
- CC50 (MDCK): > 100 µM
